The conditions of series [1]: cited from earlier work.
In a further series the test system is HCT116 cells. Kind of series: Cell viability assay. The format is cell-based, human. The conditions noted are these: for IC50: Homo sapiens, HCT-116, read-out: antiproliferative activity. The procedure, abridged:
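HCT116 cells (ATCC) were grown in DMEM with 10% FBS at 37 °C, 5% CO2. They were seeded at 1 × 10^4 cells/well and treated 24 h later with a range of test-compound concentrations or 1% EtOH solvent control. After 48 h, viability was read by MTT per the kit instructions.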

Series [2] is described as follows: Aqueous stability, pH 4.88. The format is physicochemical. The conditions noted are these: Figure 3 conditions generally, especially acidic (pH 4.88).
The test system of series [3] is met proto-oncogene receptor (MET). Kind of series: Immunoblot analysis for RTK. The series is classed as cell-based, human. The conditions noted are these: HCT116, 24 h. In outline: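 HCT116 cells were seeded at 4 × 10^5 cells/well in 6-well plates and dosed the next day with graded test-compound concentrations or 1% EtOH. After 24 h, whole-cell lysates were made in PhosphoSafe buffer, protein was quantified by BCA, and equal protein was run on 4–12% SDS-PAGE. Blots on PVDF were probed with anti-Met plus secondary antibody, with chemiluminescent detection.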
(A western blot detects proteins with antibodies after separation by electrophoresis.)

The subject of the next series is HCT116 xenograft. Nature of the series: In vivo efficacy, HCT116 xenograft mouse model.
The test system of another series is VEGFR2. Kind of series: Immunoblot of xenograft tumors for RTK. The format is in vivo, mouse. The conditions noted are these: higher dose (0.25 mg/kg), end of efficacy study.
Series [4] has as its system colorectal tumor xenograft. The conditions noted are these: cited from earlier work.

`CC[C@H](C)[C@H]1C(=O)N2CCC[C@H]2C(=O)O[C@H](C(C)(C)C)C[C@@H](C)C[C@H](O)[C@@H](C)C2=N[C@@H](CCC(=O)N[C@@H](Cc3ccc(OC)cc3)C(=O)N(C)[C@@H](C)C(=O)N1C)CS2` [Compound 34-epi-1a, apratoxin S6]: the “potency relative to 1a” value in series [1] (ref 2a) was “same potency”.
In the case of `CC[C@H](C)[C@H]1C(=O)N2CCC[C@H]2C(=O)O[C@H](C(C)(C)C)C[C@@H](C)C[C@H](O)[C@H](C)C2=N[C@H](CCC(=O)N[C@@H](Cc3ccc(OC)cc3)C(=O)N(C)[C@@H](C)C(=O)N1C)CS2` [Compound 1d, Apratoxin S9], the “fold potency over the other apratoxins” value with HCT116 cells (all three assays (cell growth, MET levels, VEGF-A secretion)) was 2–3 fold. The “relative in vitro stability” value in series [2] is reported as “slightly enhanced compared with that of 1a”. Also, the “potency in reducing MET levels” value in series [3] was “picomolar (subnanomolar) potency”.
Consider `CC[C@H](C)[C@H]1C(=O)N2CCC[C@H]2C(=O)O[C@H](C(C)(C)C)C[C@@H](C)C[C@H](O)C(C)(C)C2=N[C@@H](CCC(=O)N[C@@H](Cc3ccc(OC)cc3)C(=O)N(C)[C@@H](C)C(=O)N1C)CS2` [Compound 1c, Apratoxin S8], for which, in the series with HCT116 cells, the IC50 was in the range of 1 to 2 nM. Moreover, in the series on HCT116 xenograft (0.1 mg/kg (~2 μg/mouse) daily ip for 16 days), the tumor growth inhibition entry is “about 50%”. Besides, in the series on HCT116 xenograft (0.25 mg/kg (~5 μg/mouse) daily ip for 16 days), the “effect on tumor growth” value is “strongly retarded the tumor growth”. Also, in the series on HCT116 xenograft (0.1 and 0.25 mg/kg daily ip for 16 days), the “signs of toxicity (weight loss, abnormal behavior)” value is “did not observe signs of toxicity”. Also, the “VEGFR2 expression levels in tumors” value in the series on VEGFR2 is recorded as “detectable reduction in VEGFR2 expression levels”.
In the case of `CC[C@H](C)[C@H]1C(=O)N2CCC[C@H]2C(=O)O[C@H](C(C)(C)C)C[C@@H](C)C[C@H](O)[C@H](C)C2=N[C@@H](CCC(=O)N[C@@H](Cc3ccc(OC)cc3)C(=O)N(C)[C@@H](C)C(=O)N1C)CS2` [Compound 1a, apratoxin S4], the “potency and efficacy versus apratoxin A” value in series [4] (colorectal tumor xenograft model ref 2a) is “greater potency and efficacy”. For the same molecule, the tolerability in vivo entry in series [4] (ref 2a) is given as “much better tolerated”. In series [2], the “relative in vitro stability” value is given as “somewhat less stable than 1c”.
For the molecule `CC[C@H](C)[C@H]1C(=O)N2CCC[C@H]2C(=O)O[C@H](C(C)(C)C)C[C@@H](C)C/C=C/C2=N[C@@H](CCC(=O)N[C@@H](Cc3ccc(OC)cc3)C(=O)N(C)[C@@H](C)C(=O)N1C)CS2` [apratoxin E], the “activity relative to other apratoxins” value in series [1] (ref 1c) was “much reduced activity”.
As to `CC[C@H](C)[C@H]1C(=O)N2CCC[C@H]2C(=O)O[C@H](C(C)(C)C)C[C@@H](C)C[C@H](O)CC2=N[C@@H](CCC(=O)N[C@@H](Cc3ccc(OC)cc3)C(=O)N(C)[C@@H](C)C(=O)N1C)CS2` [Compound 1b, Apratoxin S7], the IC50 in the series with HCT116 cells fell in the range of 1 to 2 nM. Further, the “relative in vitro stability” value in series [2] is “somewhat less stable than 1c”.

Values taken from publication PMC3993931 (Journal of Medicinal Chemistry, 2014).
